For assay [1], the system named is Spodoptera exigua. As to the kind of experiment: Insecticidal activity against beet armyworm eggs assessed as inhibition of insect growth at 28 degC after 6 days by lepidopteran diet assay. The assay is classed as functional. As to conditions: 144 h. Summed up: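 Beet armyworm eggs (8-10 per well) on artificial diet in 96-well plates. Test samples were applied in acetone-water (50:50), dried onto the diet surface, and tested at 0.98-500 ppm (of diet weight) in 2-fold steps. Plates were incubated 6 days at 28 °C. Value is the minimum concentration inhibiting growth relative to untreated control.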

Assay [2] relates to Spodoptera exigua. As to the kind of experiment: Insecticidal activity against 3/4th instar beet armyworm assessed as intoxication and mortality topically dosed at 5 ug/larva after 24 hrs by lepidopteran topical assay.
In assay [3] the test system is Spodoptera exigua. As to the kind of experiment: Insecticidal activity against beet armyworm assessed as circling dosed by ingestion from leaf after 18 hrs by lepidopteran limited ingestion exposure assay. The class given is functional, organism-based.
In assay [4] the test system is Spodoptera exigua. As to the kind of experiment: Insecticidal activity against fourth instar beet armyworm assessed as body tremors and partial paralysis after 1 hrs by BAW injection assay. The assay is classed as functional, organism-based.
The subject of assay [5] is Trichoplusia ni. As to the kind of experiment: Insecticidal activity against cabbage looper assessed as body tremors dosed by ingestion from leaf after 18 hrs by lepidopteran limited ingestion exposure assay. The assay is classed as functional, organism-based.
In assay [6] the test system is Trichoplusia ni. As to the kind of experiment: Insecticidal activity against 3/4th instar cabbage looper assessed as intoxication topically dosed at 5 ug/larva after 24 hrs by lepidopteran topical assay.
In assay [7] the test system is Trichoplusia ni. As to the kind of experiment: Insecticidal activity against cabbage looper assessed as mortality dosed by ingestion from leaf after 24 hrs by lepidopteran limited ingestion exposure assay. The class given is functional. Summed up:
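Cabbage leaf disks (0.25 cm²) were each treated with 1 µL of a 5 mg/mL acetone solution and dried. Each disk was offered to one of six cabbage looper larvae for 24 h, held individually under ambient lab conditions. Solvent and untreated disk controls were included. Afterwards, mortality, intoxication symptoms and disk consumption were noted, and larvae were given artificial diet.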

The test system of assay [8] is Spodoptera exigua. As to the kind of experiment: Insecticidal activity against 3/4th instar beet armyworm assessed as intoxication and mortality topically dosed at 2.5 ug/larva after 24 hrs by lepidopteran topical assay. The class given is functional, organism-based.
Assay [9] deals with Spodoptera exigua. Kind of assay: Insecticidal activity against fourth instar beet armyworm assessed as body tremors and partial paralysis after 3 to 6 hrs by BAW injection assay. The assay is classed as functional.
Assay [10] concerns Spodoptera exigua. Kind of assay: Insecticidal activity against fourth instar beet armyworm assessed as body tremors and partial paralysis after 24 hrs by BAW injection assay. The assay is classed as functional, organism-based. Put shortly:
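Six fourth-instar beet armyworm were each injected with 0.5 µL of a 20 mg/mL acetone solution (10 µg/insect). Solvent-only and untreated controls were included. Larvae were held singly with artificial diet under ambient conditions. Intoxication symptoms were scored at 1, 24 and 48 h, and mortality at 48 h.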

Assay [11] concerns Trichoplusia ni. As to the kind of experiment: Insecticidal activity against 3/4th instar cabbage looper assessed as intoxication topically dosed at 2.5 ug/larva after 24 hrs by lepidopteran topical assay. The assay is classed as functional.

≈ marks a conversion by molar mass, not a printed value. Calls of active or inactive are those of the source. Where a SMILES comes first, the peptide text is derived from it.

The MIC is the smallest concentration in the dilution series that meets the test's criterion for growth inhibition. Consider `CC[C@H]1CCC[C@H](O[C@H]2CC[C@H](N(C)C)[C@@H](C)O2)[C@@H](C)C(=O)C2=C[C@@H]3[C@@H](C=C[C@@H]4C[C@@H](O[C@@H]5O[C@@H](C)[C@H](OC)[C@@H](OC)[C@H]5OC)C[C@@H]34)[C@@H]2CC(=O)O1` [SPINOSYN A], for which the MIC with Spodoptera exigua [1] is 0.02 µg/mL (≈ 0.0273 µM).
On to `CC(C)C[C@@H]1NC(=O)[C@H](Cc2ccccc2)N(C)C(=O)[C@H](C)NC(=O)c2ccccc2NC(=O)[C@H](Cc2ccc(O)cc2)N(C)C1=O` [CYCLOASPEPTIDE A] (HELM PEPTIDE1{[O=C(c1ccccc1N[*:1])[*:2]].A.[meF].L.[meY]}$PEPTIDE1,PEPTIDE1,1:R1-5:R2$$$V2.0), for which the result in the assay with Spodoptera exigua [2], in the assay on Spodoptera exigua [4], with Trichoplusia ni [6] and in the assay on Trichoplusia ni [7] was inactive. In addition, the minimal inhibitory concentration (MIC) with Spodoptera exigua [1] was more than 500 µg/mL. Moreover, the result with Spodoptera exigua [3] and in the assay with Trichoplusia ni [5] was Active.
On to `CC(C)C[C@@H]1NC(=O)[C@H](Cc2ccccc2)N(C)C(=O)[C@H](C)NC(=O)c2ccccc2NC(=O)[C@H](Cc2ccccc2)N(C)C1=O` [CYCLOASPEPTIDE E] (HELM PEPTIDE1{[O=C(c1ccccc1N[*:1])[*:2]].A.[meF].L.[meF]}$PEPTIDE1,PEPTIDE1,1:R1-5:R2$$$V2.0), for which the MIC in the assay on Spodoptera exigua [1] amounted to 10 µg/mL (≈ 16 µM). Also, the result in the assay on Spodoptera exigua [3] and in the assay on Trichoplusia ni [5] was Active. For the same compound, the outcome in the assay on Spodoptera exigua [8] and in the assay with Spodoptera exigua [10] was inactive. Also, the Activity is 85% in the assay on Spodoptera exigua [9], 15% in the assay on Trichoplusia ni [7] and 50% with Trichoplusia ni [11].

The values are drawn from ChEMBL document CHEMBL1158092, “Discovery, synthesis, and insecticidal activity of cycloaspeptide E” (2006).
